# Screening results from PubChem BioAssay.
# Only some compounds are listed: those with a hit (about 3.5% of all), similar ones and a draw of the others.
# MT stabilize HCS – microtubule stabilizers in HeLa cells. HeLa tubulin immunostaining HCS, 24 h; share of cells brighter than vehicle mean+2SD. % tubulin-high responders, % at 10 µM. hit rate 0.83% among 200,000;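 active = plate Z-score above 3 for both tubulin-high and condensed-nucleus cell shares, with cell loss under 80%, at 10 µM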;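 note: anti alpha tubulin signal scored within the nucleus-defined area of each cell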
# Yeast life ext – extends the lifespan of yeast; S. cerevisiae growth with nicotinamide, OD615; deaD strain in restrictive glucose medium; inhibition of the nicotinamide effect, % at 10 µM; hit rate 0.68% among 130,000;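 active = inhibition above a set limit, placed 3 SD over the median of all compounds, cut at about 26% in these data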;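 note: 0% = nicotinamide-treated wells and 100% = cells grown without nicotinamide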
#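 Assay system: DeaD-strain S. cerevisiae. Medium: CSMM-D glucose medium, restrictive. Reagent: nicotinamide, 1.5 mM, co-present with compound. Compound: 10 µM single point, 0.25% DMSO. Schedule: culture preincubation 4 h, compound exposure 48 h, both 30 °C. Detection: absorbance at 615 nm.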
# HMGR II inh – E. faecalis class II HMG-CoA reductase inhibition; purified E. faecalis HMGR, NADPH absorbance 340 nm kinetic; hit rate 0.41% among 190,000; inhibition, % at 10 µM;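 active = inhibition above a set limit, the median over all tested compounds plus 3 SD, cut at about 9.5% in these data; inconclusive = no clear call, values can overlap the other calls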;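 note: enzyme runs in reverse so mevalonate oxidation gives rising NADPH absorbance; 0% = complete reaction with DMSO and 100% = background rate lacking mevalonate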
# RAM network inh – yeast RAM network inhibition; S. cerevisiae dse1pr::URA3 reporter, 5-FOA growth OD615, 2 d; analog-sensitive cbk1-as2 kinase mutant strain; inhibition, % at 50 µM; hit rate 1.8% among 190,000;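 active = inhibition above a set limit, 3 SD over mean compound inhibition, cut at about 8.4% in these data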;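 note: 0% = DMSO-only wells with no growth and 100% = 10 µM 1-NA-PP1 full growth; inhibition rescues growth on 5-FOA so higher OD means more RAM inhibition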
# BB579 growth dn – reduces growth of yeast BB579 in restrictive medium; hit rate 0.51% among 140,000; S. cerevisiae BB579 growth, OD615, 48 h; inhibition, % at 10 µM;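 active = inhibition above a set limit, 3 SD over the mean compound inhibition, cut at about 44% in these data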
#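 Assay system: S. cerevisiae DeaD strain BB579 yeast. Medium: CSMM-D restrictive synthetic medium containing dextrose (glucose). Times: 4 h cell preincubation, 48 h compound exposure, 30 °C humidified. Signal: OD615 turbidity measurement. Benchmarks: positive control amphotericin B 10 µg/mL.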
# bCat nuc transl – alters nuclear translocation of beta-catenin in HeLa cells; nuclear translocation activity, % at 5 µM; hit rate 0.3% among 190,000; AID 1665; immunofluorescence imaging;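 active = nuclear translocation activity above 50% at 5 µM, with a well cell count of 50 or more; inconclusive = wells under 50 cells across six images, flagged as toxic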;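 note: per-cell ratio of nuclear to cytoplasmic median beta-catenin stain intensity; plate controls were DMSO negative control for no effect and GSK-3 inhibitor IX positive control for full effect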
#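 test system = HeLa cells, endogenous beta-catenin | dosing = single 5 µM dose plus 0.02–20 µM confirmation series | times = compound treatment 24 h, 37°C, 5% CO2 | technique = beta-catenin immunofluorescence imaging with DAPI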
# RAM 5-FOA – restores 5-FOA growth of efflux-deficient yeast; shares compounds with RAM network inh; S. cerevisiae efflux-deficient reporter strain, 5-FOA growth OD615, 2 days; max inhibition, %; 1,200 tested, under 10 active; AID 1305; call rule not given here;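 note: plate controls were vehicle for no effect and reference inhibitor for full effect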
# Starred values were filed as active, the others as inactive; ? = inconclusive; / = no result given.
SMILES,MT stabilize HCS,Yeast life ext,HMGR II inh,RAM network inh,BB579 growth dn,bCat nuc transl,RAM 5-FOA
O=C(COC(=O)c1ccccc1Nc1ccc(SC(F)F)cc1)NC1CC1,2,-1,-8,12*,-2,1,2
CCCCC1(Cc2cccc([N+](=O)[O-])c2)C(=O)N(c2ccccc2)N(c2ccccc2)C1=O,3,9,-13,13*,-44,-2,5
CCC(CC)C(=O)NN(C(=O)c1ccncc1)C1CC(=O)N(c2ccccc2)C1=O (stereo not drawn),/,/,/,/,/,0,/
CCN(CC)S(=O)(=O)c1ccc(NC(=O)COC(=O)c2ccc(Br)o2)cc1,1,10,-8,47*,-50,/,2
CCCCC(=O)Nc1ccccc1C(=O)OCC(=O)c1ccc2c(c1)OCCO2,7,-2,-4,13*,-15,-1,2
O=S(=O)(NCCc1csc(-c2ccc(C(F)(F)F)cc2)n1)c1ccc2c(c1)OCCO2,4,0,-10,12*,-22,0,2
Cc1cccc(OCCC(=O)Nc2ccc(C)c(S(=O)(=O)N3CCCCC3)c2)c1,2,5,2,16*,-38,4,2
COc1ccccc1N1CCN(C(=O)C2CC=CCC2C(=O)O)CC1 (stereo not drawn),2,-19,-1,0,-29,0,/
O=C1c2ccccc2N2C(=O)c3ccccc3[C@H]2N1c1ccccc1,2,-13,0,2,-85,/,/
O=C(Oc1ccccc1)c1ccccc1OS(=O)(=O)c1ccccc1,2,-11,-1,5,-48,-1,/
O=C(Nc1ccc2c(c1)OCO2)c1ccc(COc2ccc3c(c2)CCC3)o1,2,-8,-14,11*,-35,-1,3
O=C(CSc1n[nH]c(-c2cccs2)n1)N1CCCc2ccccc21,2,-15,2,0,-21,-2,/
COc1ccc(NC(=O)N2CCN(c3nc(-c4cccc(OC)c4)cs3)CC2)cc1,2,-9,-1,4,-33,-2,/
O=C(Cc1cccs1)NNC(=S)NC(=O)c1ccc(F)c(F)c1,4,1,2,-1,-19,-1,/
CCCCCOc1ccc(CSc2ncn[nH]2)cc1,1,/,2,24*,-26,-2,1
Cc1cc(CN(C)Cc2c(C(=O)N3CCCCCCC3)nc3ccc(Cl)cn23)n[nH]1,2,/,6,2,/,-1,/
CN(Cc1cc(-c2ccccc2)on1)C(=O)c1cc(COc2c(F)cccc2F)on1,1,/,-2,21*,/,1,2
O=C(CCCSc1ccccc1)Nc1nc(-c2ccco2)c(-c2ccco2)s1,3,7,-1,13*,-46,/,3
CN1CCN(S(=O)(=O)c2ccc(NC(=S)NC(=O)C(C)(C)C)cc2)CC1,2,/,-7,0,/,-2,/
CC(C)(C)NC(=O)c1ccc(NC(=O)CSc2ccccc2)cc1,3,/,0,22*,/,1,2
Cc1cccc(OCC(=O)O/N=C(\N)Cc2ccc([N+](=O)[O-])cc2)c1,2,/,1,18*,/,-2,2
CC(=O)c1cccc(CN2CCCC(CCC(=O)NCc3ccccc3F)C2)c1 (stereo not drawn),4,/,2,1,/,0,/
COc1ccccc1N(Cc1cc(=O)[nH]c2ccccc12)C(=O)c1ccc([N+](=O)[O-])cc1,/,/,/,/,/,3,/
NC1=NC(c2ccc(Cl)cc2)C(C(=O)c2ccccc2)N1 (stereo not drawn),/,/,/,/,/,-1,/
Nc1ccc(S(=O)C(F)(F)F)cc1 (stereo not drawn),2,/,-7,2,/,-1,/
SMILES,MT stabilize HCS,Yeast life ext,HMGR II inh,RAM network inh,BB579 growth dn,bCat nuc transl,RAM 5-FOA
Cc1nc(C(F)(F)F)c(C(=O)N/N=C(\N)c2ccccn2)s1,4,/,-2,-1,/,0,/
Cc1ccc(C(=O)O/N=C\c2ccc(N3CCCCC3)c([N+](=O)[O-])c2)cc1,4,-3,-1,16*,-15,/,3
CN1C(=O)/C(=C/c2ccccc2OCc2cccc(F)c2)NC1=S,3,-10,2,11*,-81,2,2
C=CCOCCN(CC)CC,/,/,/,/,/,2,/
O=C(COC(=O)CNS(=O)(=O)c1ccc2ccccc2c1)Nc1ccccc1Sc1ccccc1,5,0,-1,23*,-31,-1,4
CCO/C=C1\C(=O)N(c2ccccc2)C(=O)c2ccccc21,2,-13,2,1,-46,-1,/
COc1cc(C)nc(NC(=S)N(C)C(=O)c2ccccc2)n1,/,/,/,/,/,0,/
CCOC(=O)C1=C(CC)Nc2ccccc2N=C1NC(=O)c1cc(S(=O)(=O)N(C)C)ccc1Cl,2,-5,-4,13*,-17,-1,4
CCCC[C@@H]1C[C@H]1[C@@H](NC(=O)c1ccccc1)c1ccccc1C(F)(F)F,8,2,-4,22*,-37,1,3
Cc1ccc(-n2c(SCC(=O)N3CCCc4ccccc43)nnc2-c2cccnc2)c(C)c1,1,6,-3,12*,-55,0,1
O=C(O)c1cccc(NC(=S)NC(=O)c2ccc(-c3ccccc3)cc2)c1,2,/,-3,5,/,0,/
Cc1c(Cl)c(-c2n[nH]c(=S)n2-c2ccc(F)cc2)nn1C,4,-8,11*,-1,-49,-3,/
CCCCN(CC(=O)NCc1ccc(Cl)cc1)S(=O)(=O)c1ccc2c(c1)OCCO2,2,11,-4,13*,-59,-4,3
CC(C)NCCCCOc1ccc(Br)cc1Cl,3,/,0,2,/,-3,/
CCOC(=O)c1cnc(-c2ccccc2)nc1Oc1ccc(Cl)cc1,3,36,-1,14*,-49,/,1
CC(C)OC(=O)CC(=O)CSc1nc(-c2ccc(F)cc2)cc(-c2ccccc2)c1C#N,1,2,-6,14*,-10,0,5
C=CCN1C(=O)/C(=C\c2cc(Br)c(OCc3ccccn3)c(OC)c2)SC1=S,5,/,-6,19*,/,-4,2
CCC(CC)NC(=O)Nc1ccccc1C(F)(F)F,/,/,/,/,/,1,/
Cc1nc(C)n(CC(=O)N2CCCC(C(=O)c3cccc4ccccc34)C2)n1 (stereo not drawn),7,/,1,-1,/,0,/
